Calls of active or inactive are those of the source. The calls are words filed in the database; no cut-off is given here.
What was measured:
[1] = molecular target: T1, Mitogen-activated protein kinase 8 (Homo sapiens, UniProt P45983); assay: Inhibition of human JNK1alpha1 at 30 uM after 40 mins by [gamma-33ATP] radiometric assay relative to control
[2] = molecular target: T2, Mitogen-activated protein kinase 10 (Homo sapiens, UniProt P53779); assay: Inhibition of human JNK3 after 40 mins by [gamma-33ATP] radiometric assay relative to control
[3] = molecular target: T2, Mitogen-activated protein kinase 10; assay: Inhibition of human JNK3 at 10 uM after 40 mins by [gamma-33ATP] radiometric assay relative to control
[4] = molecular target: T3, Mitogen-activated protein kinase 9 (Homo sapiens, UniProt P45984); assay: Inhibition of human JNK2alpha2 at 10 uM after 40 mins by [gamma-33ATP] radiometric assay relative to control
Target sequence in this assay (P45984 whole entry, looked up): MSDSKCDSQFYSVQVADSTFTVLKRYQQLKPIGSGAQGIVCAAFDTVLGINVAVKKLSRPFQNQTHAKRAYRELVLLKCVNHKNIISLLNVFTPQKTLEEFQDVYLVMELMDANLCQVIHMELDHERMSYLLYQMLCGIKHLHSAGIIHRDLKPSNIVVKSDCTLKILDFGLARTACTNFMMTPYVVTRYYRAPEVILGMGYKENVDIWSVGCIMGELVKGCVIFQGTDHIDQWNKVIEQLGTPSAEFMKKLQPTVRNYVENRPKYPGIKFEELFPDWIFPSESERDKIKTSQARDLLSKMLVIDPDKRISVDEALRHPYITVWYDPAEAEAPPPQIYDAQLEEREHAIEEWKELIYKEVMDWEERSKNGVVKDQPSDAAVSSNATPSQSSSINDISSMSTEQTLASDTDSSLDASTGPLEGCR

[5] = molecular target: T3, Mitogen-activated protein kinase 9; assay: Inhibition of human JNK2alpha2 at 100 uM after 40 mins by [gamma-33ATP] radiometric assay relative to control
Target sequence in this assay (P45984 whole entry, looked up): as above

[6] = molecular target: T1, Mitogen-activated protein kinase 8; assay: Inhibition of human JNK1alpha1 at 10 uM after 40 mins by [gamma-33ATP] radiometric assay relative to control
[7] = molecular target: T3, Mitogen-activated protein kinase 9; assay: Inhibition of human JNK2alpha2 at 30 uM after 40 mins by [gamma-33ATP] radiometric assay relative to control
Target sequence in this assay (P45984 whole entry, looked up): as above

[8] = molecular target: T1, Mitogen-activated protein kinase 8; assay: Inhibition of human JNK1alpha1 at 100 uM after 40 mins by [gamma-33ATP] radiometric assay relative to control
[9] = molecular target: T4, Discoidin domain-containing receptor 2 (Homo sapiens) (UniProt Q16832); assay: Inhibition of human DDR2 at 10 uM using KKSRGDYMTMQIG as substrate after 40 mins by [gamma-33P]-ATP assay
T4 sequence (whole entry): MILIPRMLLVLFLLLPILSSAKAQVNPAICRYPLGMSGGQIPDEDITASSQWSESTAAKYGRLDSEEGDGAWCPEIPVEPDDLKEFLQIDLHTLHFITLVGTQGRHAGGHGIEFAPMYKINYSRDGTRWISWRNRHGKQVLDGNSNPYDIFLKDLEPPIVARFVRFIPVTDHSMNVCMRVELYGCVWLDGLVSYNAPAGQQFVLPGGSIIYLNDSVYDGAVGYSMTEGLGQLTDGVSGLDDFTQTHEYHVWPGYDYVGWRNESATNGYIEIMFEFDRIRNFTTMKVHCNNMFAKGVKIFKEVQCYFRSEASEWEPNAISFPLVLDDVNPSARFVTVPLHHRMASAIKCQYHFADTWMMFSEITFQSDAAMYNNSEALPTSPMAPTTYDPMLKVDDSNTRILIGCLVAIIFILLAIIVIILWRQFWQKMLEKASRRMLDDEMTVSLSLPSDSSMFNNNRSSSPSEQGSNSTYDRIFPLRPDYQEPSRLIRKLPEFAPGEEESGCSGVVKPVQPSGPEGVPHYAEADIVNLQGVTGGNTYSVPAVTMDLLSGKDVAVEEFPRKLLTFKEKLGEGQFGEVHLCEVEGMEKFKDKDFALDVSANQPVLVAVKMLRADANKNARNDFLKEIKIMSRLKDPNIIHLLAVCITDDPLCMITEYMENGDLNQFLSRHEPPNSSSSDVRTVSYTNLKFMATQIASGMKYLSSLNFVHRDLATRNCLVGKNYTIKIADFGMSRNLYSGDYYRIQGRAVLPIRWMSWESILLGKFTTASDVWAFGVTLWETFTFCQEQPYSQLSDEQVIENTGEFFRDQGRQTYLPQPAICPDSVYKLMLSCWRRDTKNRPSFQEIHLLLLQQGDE
Procedure, shortened: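 Human DDR2 in 8 mM MOPS pH 7.0, 0.2 mM EDTA, 250 μM peptide, 10 mM MnCl2 plus 10 mM Mg acetate, [γ-33P]-ATP (approx. 500 cpm/pmol). Reaction started with MgATP, run 40 min at room temperature, quenched with 3% phosphoric acid; P30 filtermat capture, phosphoric acid/methanol washes, scintillation counting; activity relative to no-inhibitor control set as 100%.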

[10] = molecular target: T5, Epithelial discoidin domain-containing receptor 1 (Homo sapiens, UniProt Q08345); assay: Inhibition of human DDR1 at 10 uM using KKKSPGEYVNIEFG as substrate after 40 mins by [gamma-33P]-ATP assay
Procedure, shortened: (§1)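 Human DDR1 in 8 mM MOPS pH 7.0, 0.2 mM EDTA, 250 μM peptide substrate, 10 mM Mg acetate, [γ-33P]-ATP (approx. 500 cpm/pmol); started with MgATP, 40 min room temperature, stopped with 3% phosphoric acid, spotted on P30 filtermat, washed in 75 mM phosphoric acid and methanol, scintillation counted. Activity as % of no-inhibitor control.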

[11] = test system: Epidermal growth factor receptor (Homo sapiens), P00533 [L858R]; assay: Inhibition of human EGFR L858R at 10 uM using poly[Glu:Tyr] (4:1) as substrate measured after 40 mins in presence of [gamma-33P]ATP by radiometric assay
Procedure, shortened: (§2)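 Human EGFR L858R incubated in 8 mM MOPS pH 7.0, 0.2 mM EDTA, 10 mM MnCl2, 0.1 mg/mL poly(Glu,Tyr) 4:1, 10 mM Mg acetate, [γ-33P]-ATP (approx. 500 cpm/pmol); MgATP start, 40 min room temperature, 3% phosphoric acid stop, Filtermat A spotting, washes in 75 mM phosphoric acid and methanol, scintillation readout; % of uninhibited activity.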

[12] = molecular target: T3, Mitogen-activated protein kinase 9; assay: Inhibition of human JNK2alpha2 after 40 mins by [gamma-33ATP] radiometric assay relative to control
Target sequence in this assay (P45984 whole entry): as the sequence (P45984 whole entry, looked up) above

[13] = molecular target: Epidermal growth factor receptor (Homo sapiens, UniProt P00533, L858R/T790M); assay: Inhibition of human EGFR L858R/T790M mutant GGMEDIYFEFMGGKKK as substrate measured after 40 mins in presence of [gamma-33P]ATP by radiometric assay
Procedure, shortened: (§3)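 EGFR T790M/L858R (human) in 8 mM MOPS pH 7.0, 0.2 mM EDTA, 250 μM peptide substrate, 10 mM Mg acetate, [γ-33P]-ATP (approx. 500 cpm/pmol); initiated with MgATP, 40 min room temperature, terminated with 3% phosphoric acid, P30 filtermat, 75 mM phosphoric acid and methanol washes, scintillation counting.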

[14] = molecular target: T5, Epithelial discoidin domain-containing receptor 1; assay: Inhibition of human DDR1 using KKKSPGEYVNIEFG as substrate after 40 mins by [gamma-33P]-ATP assay; procedure, shortened: as §1
[15] = molecular target: T1, Mitogen-activated protein kinase 8; assay: Inhibition of human JNK1alpha1 after 40 mins by [gamma-33ATP] radiometric assay relative to control
[16] = test system: Epidermal growth factor receptor (Homo sapiens), P00533 [L858R,T790M]; assay: Inhibition of human EGFR L858R/T790M mutant at 10 uM GGMEDIYFEFMGGKKK as substrate measured after 40 mins in presence of [gamma-33P]ATP by radiometric assay; procedure, shortened: as §3
[17] = molecular target: Epidermal growth factor receptor (Homo sapiens, UniProt P00533, L858R); assay: Inhibition of human EGFR L858R using poly[Glu:Tyr] (4:1) as substrate measured after 40 mins in presence of [gamma-33P]ATP by radiometric assay; procedure, shortened: as §2
Epidermal growth factor receptor (Homo sapiens, UniProt P00533, L858R), sequence (P00533 25-1210 L858R limits assumed): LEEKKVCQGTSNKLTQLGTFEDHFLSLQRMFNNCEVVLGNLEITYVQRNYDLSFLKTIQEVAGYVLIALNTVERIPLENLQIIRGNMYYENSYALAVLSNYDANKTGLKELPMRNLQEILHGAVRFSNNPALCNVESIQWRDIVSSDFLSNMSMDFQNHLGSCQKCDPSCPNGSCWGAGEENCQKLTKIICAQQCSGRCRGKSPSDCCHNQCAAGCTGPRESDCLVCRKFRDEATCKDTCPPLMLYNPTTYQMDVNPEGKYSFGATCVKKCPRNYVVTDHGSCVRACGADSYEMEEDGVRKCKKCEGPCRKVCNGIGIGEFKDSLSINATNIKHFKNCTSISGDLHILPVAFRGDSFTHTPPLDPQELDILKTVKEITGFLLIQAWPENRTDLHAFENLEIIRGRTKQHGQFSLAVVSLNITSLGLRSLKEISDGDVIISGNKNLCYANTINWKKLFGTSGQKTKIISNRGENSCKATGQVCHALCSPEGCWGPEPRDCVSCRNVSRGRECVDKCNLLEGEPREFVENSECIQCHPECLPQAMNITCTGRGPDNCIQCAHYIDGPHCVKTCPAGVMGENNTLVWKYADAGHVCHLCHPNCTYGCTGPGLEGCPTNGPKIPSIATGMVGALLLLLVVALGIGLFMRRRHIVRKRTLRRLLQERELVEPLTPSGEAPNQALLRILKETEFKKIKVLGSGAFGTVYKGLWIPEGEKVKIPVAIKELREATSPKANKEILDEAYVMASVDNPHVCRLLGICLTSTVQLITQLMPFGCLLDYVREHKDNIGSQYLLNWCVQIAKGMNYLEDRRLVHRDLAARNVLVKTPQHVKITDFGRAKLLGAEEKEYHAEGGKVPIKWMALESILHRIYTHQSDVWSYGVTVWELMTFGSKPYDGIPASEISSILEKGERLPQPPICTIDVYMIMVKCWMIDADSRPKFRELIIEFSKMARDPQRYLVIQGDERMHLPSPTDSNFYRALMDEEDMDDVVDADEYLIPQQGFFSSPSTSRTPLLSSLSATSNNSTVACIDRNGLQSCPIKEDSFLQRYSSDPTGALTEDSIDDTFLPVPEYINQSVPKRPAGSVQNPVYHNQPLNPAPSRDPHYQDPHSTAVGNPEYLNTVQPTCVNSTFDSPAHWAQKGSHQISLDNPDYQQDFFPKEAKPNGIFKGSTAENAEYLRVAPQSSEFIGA

T1 sequence (P45983 whole entry): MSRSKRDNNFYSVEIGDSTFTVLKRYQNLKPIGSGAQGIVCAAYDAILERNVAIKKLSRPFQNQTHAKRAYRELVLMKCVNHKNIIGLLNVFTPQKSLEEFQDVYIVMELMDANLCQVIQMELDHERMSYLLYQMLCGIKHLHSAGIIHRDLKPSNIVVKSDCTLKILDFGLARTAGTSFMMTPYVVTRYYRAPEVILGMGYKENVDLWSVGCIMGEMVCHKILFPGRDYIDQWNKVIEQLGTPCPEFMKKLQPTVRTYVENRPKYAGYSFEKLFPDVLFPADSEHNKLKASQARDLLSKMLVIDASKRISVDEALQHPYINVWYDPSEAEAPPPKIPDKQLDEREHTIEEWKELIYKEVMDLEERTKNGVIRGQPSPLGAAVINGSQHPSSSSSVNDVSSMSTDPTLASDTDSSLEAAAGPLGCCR
T2 sequence (P53779 whole entry): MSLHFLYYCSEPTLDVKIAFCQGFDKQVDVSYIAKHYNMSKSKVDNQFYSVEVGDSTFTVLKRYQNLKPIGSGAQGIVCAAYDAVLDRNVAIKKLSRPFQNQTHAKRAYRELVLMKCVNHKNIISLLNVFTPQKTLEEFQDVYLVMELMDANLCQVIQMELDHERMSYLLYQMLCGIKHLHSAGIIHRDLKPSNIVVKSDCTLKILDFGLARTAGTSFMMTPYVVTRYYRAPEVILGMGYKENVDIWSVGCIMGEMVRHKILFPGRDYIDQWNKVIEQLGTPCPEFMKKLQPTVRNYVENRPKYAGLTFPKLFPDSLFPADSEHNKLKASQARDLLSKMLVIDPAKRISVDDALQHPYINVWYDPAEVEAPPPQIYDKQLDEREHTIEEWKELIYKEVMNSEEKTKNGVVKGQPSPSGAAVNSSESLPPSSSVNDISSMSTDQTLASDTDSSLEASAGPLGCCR
T5 sequence (Q08345 whole entry, the tested form may be a part): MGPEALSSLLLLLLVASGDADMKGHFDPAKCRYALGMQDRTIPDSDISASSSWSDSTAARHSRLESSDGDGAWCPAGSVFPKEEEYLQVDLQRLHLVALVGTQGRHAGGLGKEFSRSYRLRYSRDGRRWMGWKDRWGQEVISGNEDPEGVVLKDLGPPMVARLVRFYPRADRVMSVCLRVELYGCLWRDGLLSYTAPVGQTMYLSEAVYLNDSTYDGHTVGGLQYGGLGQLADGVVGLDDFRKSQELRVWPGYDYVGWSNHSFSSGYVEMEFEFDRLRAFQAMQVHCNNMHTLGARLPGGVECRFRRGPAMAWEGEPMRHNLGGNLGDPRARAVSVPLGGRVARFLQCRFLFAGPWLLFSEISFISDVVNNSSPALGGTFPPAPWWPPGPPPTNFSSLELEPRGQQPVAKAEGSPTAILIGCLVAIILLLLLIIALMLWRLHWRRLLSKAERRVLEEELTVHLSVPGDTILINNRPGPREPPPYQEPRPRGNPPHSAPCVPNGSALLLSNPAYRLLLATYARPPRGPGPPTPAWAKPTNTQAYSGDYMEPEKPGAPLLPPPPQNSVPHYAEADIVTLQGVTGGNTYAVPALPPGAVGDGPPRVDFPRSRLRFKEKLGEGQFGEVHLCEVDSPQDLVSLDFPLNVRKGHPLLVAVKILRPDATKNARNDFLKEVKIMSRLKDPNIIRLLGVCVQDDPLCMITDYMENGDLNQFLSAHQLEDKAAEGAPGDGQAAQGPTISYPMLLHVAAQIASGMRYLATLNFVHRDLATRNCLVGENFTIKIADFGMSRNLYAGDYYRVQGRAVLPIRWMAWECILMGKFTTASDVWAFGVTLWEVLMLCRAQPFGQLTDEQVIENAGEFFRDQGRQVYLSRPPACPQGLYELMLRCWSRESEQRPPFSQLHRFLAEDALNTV

Compound | inhibition [1] | IC50 [2] [µM] | inhibition [3] [%] | inhibition [4] | inhibition [5] | inhibition [6] | inhibition [7] | inhibition [8] | inhibition [9] | inhibition [10] | inhibition [11] | IC50 [12] [µM] | IC50 [13] [µM] | IC50 [14] [µM] | IC50 [15] [µM] | inhibition [16] | IC50 [17] [µM]
COc1cccc(C(=O)/C=C2\Nc3ccccc3NC2=O)c1 | inactive | 5.6 | 70 | inactive | inactive | inactive | inactive | inactive | Active | inactive |  |  |  |  |  |  | 
N#Cc1ccc2c(c1)N/C(=C\C(=O)c1cccc3ccccc13)C(=O)N2 | inactive | 0.19 | 88 | inactive | inactive | inactive | inactive | inactive |  |  | inactive | > 100 | > 10 | > 10 | > 100 | inactive | > 10
